Laboratory results published in ChEMBL document CHEMBL1151719, “Discovery of a "true" aspirin prodrug” (J Med Chem, 2008).

Assays:
[1] = biological target: Cholinesterase (Homo sapiens) (UniProt P06276); experiment: Activity of BuChE in 10% human plasma; assay type: cell-free; design: Vmax(app): unit not given here
In short: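 Citrated human venous blood was centrifuged, and the pooled plasma or serum was diluted with phosphate buffer pH 7.4. Whole blood was used undiluted. Ester substrate at 5 × 10^-5 M was added from acetonitrile and incubated at 37 °C. Timed aliquots were quenched in ZnSO4 in MeCN/H2O and analysed by HPLC at 230 nm. Apparent KM and Vmax were fitted to the integrated Michaelis-Menten equation. Triplicate.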

Platelet [2] = experiment: Inhibition of arachidonic acid-induced platelet aggregation in whole blood; assay type: functional, tissue-based
In short: (§1)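 Citrated human whole blood (500 µL) diluted with 500 µL saline, equilibrated 10 min at 37 °C, then pre-incubated 10 min with stirring with test compound added in DMSO (10 µL). Aggregation triggered by arachidonic acid (0.5 mM); impedance read over 6 min. Inhibition tested over 5-100 µM; fit by nonlinear regression.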

Plasma [3] = experiment: Stability in 10% human plasma assessed as aspirin yield at pH 7.4; assay type: ADME, cell-free
In short: (§2)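 Pooled plasma or serum from centrifuged citrated human venous blood, diluted with pH 7.4 phosphate buffer (whole blood undiluted), preheated to 37 ± 0.5 °C. Ester added from acetonitrile at 5 × 10^-5 M. Aliquots were quenched in 2% ZnSO4 in MeCN/H2O (1:1), centrifuged, and analysed by gradient C18 HPLC (230 nm) until the parent was consumed. Fit to first-order decay; triplicate.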

[4] = Stability in 10% human plasma assessed as half life of hydrolysis at pH 7.4; assay type: ADME, cell-free; in short: as §2
Plasma [5] = experiment: Stability in 30% human plasma assessed as aspirin yield at pH 7.4; assay type: ADME, cell-free; in short: as §2
[6] = Stability in 30% human plasma assessed as half life of hydrolysis at pH 7.4; assay type: ADME, cell-free; in short: as §2
Plasma [7] = experiment: (§3) Stability in 50% human plasma assessed as half life of hydrolysis at pH 7.4; assay type: ADME, cell-free; settings: plasma
In short: (§4)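 Ester at 5 × 10^-5 M, added from acetonitrile, was incubated at 37 °C in pooled citrated human plasma diluted to 50% with phosphate buffer pH 7.4. Aliquots were deproteinised with ZnSO4 in MeCN/H2O and the remaining ester was quantified by HPLC at 230 nm. The rate constant came from an exponential decay fit. Triplicate.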

Plasma [8] = experiment: Stability in 30% plasma from patient with dubucaine-insensitive BuChE assessed as aspirin yield at pH 7.4 in presence of 20 uM BuChE inhibitor dibucaine; assay type: ADME, cell-free; settings: human
In short: (§5)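 Pooled citrated human plasma was diluted to 30% with phosphate buffer pH 7.4. Inhibitor was preincubated for 5 min before adding ester (5 × 10^-5 M) at 37 °C. Lines 15-16 used plasma from a donor with dibucaine-resistant BuChE. Timed aliquots were quenched with ZnSO4 in MeCN/H2O, and parent and aspirin were measured by HPLC at 230 nm. kobs came from exponential decay. Three determinations, mean ± SD.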

[9] = Stability in 30% human plasma assessed as half life of hydrolysis at pH 7.4 in presence of 0.1 uM AChE inhibitor BW284c51; assay type: ADME, cell-free; settings: pH 7.4, with BW284c51 (AChE inhibitor); in short: as §5
[10] = Stability in whole blood assessed as half life of hydrolysis at pH 7.4; assay type: ADME, tissue-based; in short: as §2
[11] = Stability in 10% rat plasma assessed as half life of hydrolysis at pH 7.4; assay type: ADME, cell-free
Plasma [12] = experiment: Stability in 30% human plasma assessed as aspirin yield at pH 7.4 in presence of 2 mM arylesterase inhibitor EDTA; assay type: ADME, cell-free
In short: (§6)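 Diluted human plasma (30%, pH 7.4, 37 °C) pre-incubated 5 min with inhibitor (EDTA 2 mM or BNPP 10 µM) before ester addition at 5 × 10^-5 M from acetonitrile. ZnSO4/MeCN quench, then HPLC of ester and aspirin. First-order fit; three determinations.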

Plasma [13] = experiment: Stability in 30% human plasma assessed as aspirin yield at pH 7.4 in presence of 100 uM AChE inhibitor BW284c51; assay type: ADME, cell-free; in short: as §5
[14] = Stability in whole blood assessed as aspirin yield at pH 7.4; assay type: ADME, tissue-based; in short: as §2
Serum = experiment: Stability in 50% human serum assessed as aspirin yield at pH 7.4; assay type: ADME, cell-free; in short: as §2
[15] = Stability in 30% human plasma assessed as half life of hydrolysis at pH 7.4 in presence of 20 uM BuChE subtype inhibitor dibucaine; assay type: ADME, cell-free; settings: pH 7.4, with dibucaine (BuChE subtype inhibitor); in short: as §5
[16] = Stability in 30% human plasma assessed as half life of hydrolysis at pH 7.4 in presence of 100 uM AChE inhibitor BW284c51; assay type: ADME, cell-free; settings: pH 7.4, with BW284c51 (AChE inhibitor); in short: as §5
Plasma [17] = experiment: Stability in 30% human plasma assessed as aspirin yield at pH 7.4 in presence of 20 uM BuChE subtype inhibitor dibucaine; assay type: ADME, cell-free; in short: as §5
[18] = Stability in 30% human plasma assessed as half life of hydrolysis at pH 7.4 in presence of 10 uM carboxylesterase inhibitor BNPP; assay type: ADME, cell-free; settings: pH 7.4, with BNPP (carboxylesterase inhibitor); in short: as §5
Plasma [19] = experiment: Stability in 50% human plasma assessed as aspirin yield at pH 7.4; assay type: ADME, cell-free; in short: as §2
[20] = biological target: Butyrylcholinesterase (Rattus norvegicus) (UniProt Q9JKC1); experiment: Activity of BuChE in 10% rat plasma
Butyrylcholinesterase (Rattus norvegicus), sequence (Q9JKC1 as listed by the source): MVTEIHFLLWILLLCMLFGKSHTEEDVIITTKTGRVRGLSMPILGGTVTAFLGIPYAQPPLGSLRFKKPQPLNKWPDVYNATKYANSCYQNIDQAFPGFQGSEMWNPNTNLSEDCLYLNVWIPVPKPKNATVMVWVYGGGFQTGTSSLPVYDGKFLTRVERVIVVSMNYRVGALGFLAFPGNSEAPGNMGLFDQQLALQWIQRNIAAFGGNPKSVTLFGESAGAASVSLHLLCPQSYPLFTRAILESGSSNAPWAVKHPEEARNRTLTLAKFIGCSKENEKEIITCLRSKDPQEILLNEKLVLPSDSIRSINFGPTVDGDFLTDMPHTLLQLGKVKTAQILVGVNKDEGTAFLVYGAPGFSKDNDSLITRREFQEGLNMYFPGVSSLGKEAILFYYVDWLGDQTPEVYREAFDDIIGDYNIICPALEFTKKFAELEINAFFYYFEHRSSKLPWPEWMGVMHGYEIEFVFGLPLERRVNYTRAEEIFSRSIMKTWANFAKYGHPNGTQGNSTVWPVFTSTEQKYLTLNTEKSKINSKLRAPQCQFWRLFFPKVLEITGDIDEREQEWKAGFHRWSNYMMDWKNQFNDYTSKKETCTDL

[21] = Stability in 30% human plasma assessed as half life of hydrolysis at pH 7.4 in presence of 2 mM arylesterase inhibitor EDTA; assay type: ADME, cell-free; settings: pH 7.4, with EDTA (arylesterase inhibitor); in short: as §5
[22] = Stability in 50% human serum assessed as half life of hydrolysis at pH 7.4; assay type: ADME, cell-free; in short: as §2
Plasma [23] = experiment: Stability in 30% human plasma assessed as aspirin yield at pH 7.4 in presence of 10 uM carboxylesterase inhibitor BNPP; assay type: ADME, cell-free; in short: as §6
[24] = Stability in 30% human plasma assessed as half life of hydrolysis at pH 7.4 in presence of 10 uM BuChE inhibitor iso-OMPA; assay type: ADME, cell-free; settings: pH 7.4, with iso-OMPA (BuChE inhibitor); in short: as §5
[25] = Stability in 30% human plasma assessed as half life of hydrolysis at pH 7.4 in presence of 20 uM cholinesterase inhibitor eserine; assay type: ADME, cell-free; settings: pH 7.4, with eserine (cholinesterase inhibitor); in short: as §5
[26] = Stability in 30% human plasma assessed as half life of hydrolysis at pH 7.4 in presence of 20 uM dubucaine-insensitive BuChE subtype inhibitor dibucaine; assay type: ADME, cell-free; settings: pH 7.4, with dibucaine; in short: as §5
[27] = as §3; assay type: ADME, cell-free; settings: 50% human plasma; in short: as §4
Platelet [28] = experiment: Inhibition of arachidonic acid-induced platelet aggregation in whole blood at 100 uM; assay type: functional; in short: as §1

Cholinesterase (Homo sapiens), sequence (P06276 whole entry): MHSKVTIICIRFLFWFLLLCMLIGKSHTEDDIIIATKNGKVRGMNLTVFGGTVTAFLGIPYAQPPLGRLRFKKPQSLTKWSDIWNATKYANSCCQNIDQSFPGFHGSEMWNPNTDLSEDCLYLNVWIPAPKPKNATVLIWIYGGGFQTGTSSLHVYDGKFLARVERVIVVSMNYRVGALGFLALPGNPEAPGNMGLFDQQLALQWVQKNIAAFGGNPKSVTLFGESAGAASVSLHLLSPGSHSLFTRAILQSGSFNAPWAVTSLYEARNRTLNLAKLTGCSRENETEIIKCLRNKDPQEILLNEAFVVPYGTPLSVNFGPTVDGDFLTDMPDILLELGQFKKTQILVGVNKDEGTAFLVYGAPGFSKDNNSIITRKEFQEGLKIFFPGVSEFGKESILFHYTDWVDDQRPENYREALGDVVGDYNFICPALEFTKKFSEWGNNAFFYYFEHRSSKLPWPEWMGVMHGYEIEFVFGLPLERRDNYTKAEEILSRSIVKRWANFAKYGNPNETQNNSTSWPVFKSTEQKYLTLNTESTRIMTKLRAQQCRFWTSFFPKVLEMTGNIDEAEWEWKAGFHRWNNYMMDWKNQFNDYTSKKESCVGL

## CC(=O)Oc1ccccc1C(=O)Oc1ccccc1
[1]
  T1/2: 1.3 min

## CC(=O)Oc1ccccc1C(=O)O [ASPIRIN]
[1]
  T1/2: 120 min
Platelet [2]
  IC50: 25.5 µM

## CC(=O)Oc1ccccc1C(=O)O[C@H]1CO[C@H]2[C@@H]1OC[C@H]2OC(=O)c1ccccc1OC(C)=O
Plasma [3]
  Activity: 51%
[1]
  Vmax(app): 0.3
[4]
  half-life: 3.35 min
Plasma [5]
  Activity: 61%
[6]
  half-life: 1.17 min
Platelet [2]
  IC50: 34.1 µM
Plasma [7]
  t1/2: 0.57 min

## CC(=O)Oc1ccccc1C(=O)O[C@H]1CO[C@H]2[C@@H]1OC[C@H]2OC(=O)c1ccccc1O
Plasma [8]
  Activity: 69%
Plasma [3]
  Activity: 74%
[1]
  Vmax(app): 0.17
[4]
  half-life: 4.9 min
[9]
  half-life: 1.1 min
[10]
  half-life: 0.96 min
[11]
  half-life: 0.47 min
Plasma [12]
  Activity: 85%
Plasma [13]
  Activity: 30%
[14]
  Activity: 72%
Serum
  Activity: 73%
[15]
  half-life: 4.6 min
[16]
  half-life: 3.9 min
Plasma [17]
  Activity: 6%
[18]
  half-life: 0.95 min
Plasma [19]
  Activity: 81%
[20]
  Vmax(app): 1.75 M/min
Platelet [2]
  IC50: 17.3 µM
[21]
  half-life: 1.41 min
[22]
  half-life: 0.56 min
Plasma [23]
  Activity: 84%
[24]
  half-life: 7.04 min
[25]
  half-life: 5.8 min
[26]
  half-life: 2 min
[27]
  half-life: 0.49 min

## CC(=O)Oc1ccccc1C(=O)O[C@H]1CO[C@H]2[C@@H]1OC[C@H]2O
Plasma [3]
  Activity: 3%
[1]
  Vmax(app): 0.22
[4]
  half-life: 3.25 min
Platelet [28]
  inhibition at 100 µM: < 30%

## CC(=O)Oc1ccccc1C(=O)O[C@@H]1CO[C@H]2[C@@H]1OC[C@@H]2OC(=O)c1ccccc1O
[1]
  Vmax(app): 0.23
[4]
  half-life: 4.21 min

## CC(=O)Oc1ccccc1C(=O)O[C@@H]1CO[C@H]2[C@@H]1OC[C@@H]2O
[1]
  Vmax(app): 0.25
[4]
  half-life: 4.73 min
